The target in test [1] is T1, Protein deacetylase HDAC6 (Homo sapiens, UniProt Q9UBN7).
T1 sequence (Q9UBN7 whole entry): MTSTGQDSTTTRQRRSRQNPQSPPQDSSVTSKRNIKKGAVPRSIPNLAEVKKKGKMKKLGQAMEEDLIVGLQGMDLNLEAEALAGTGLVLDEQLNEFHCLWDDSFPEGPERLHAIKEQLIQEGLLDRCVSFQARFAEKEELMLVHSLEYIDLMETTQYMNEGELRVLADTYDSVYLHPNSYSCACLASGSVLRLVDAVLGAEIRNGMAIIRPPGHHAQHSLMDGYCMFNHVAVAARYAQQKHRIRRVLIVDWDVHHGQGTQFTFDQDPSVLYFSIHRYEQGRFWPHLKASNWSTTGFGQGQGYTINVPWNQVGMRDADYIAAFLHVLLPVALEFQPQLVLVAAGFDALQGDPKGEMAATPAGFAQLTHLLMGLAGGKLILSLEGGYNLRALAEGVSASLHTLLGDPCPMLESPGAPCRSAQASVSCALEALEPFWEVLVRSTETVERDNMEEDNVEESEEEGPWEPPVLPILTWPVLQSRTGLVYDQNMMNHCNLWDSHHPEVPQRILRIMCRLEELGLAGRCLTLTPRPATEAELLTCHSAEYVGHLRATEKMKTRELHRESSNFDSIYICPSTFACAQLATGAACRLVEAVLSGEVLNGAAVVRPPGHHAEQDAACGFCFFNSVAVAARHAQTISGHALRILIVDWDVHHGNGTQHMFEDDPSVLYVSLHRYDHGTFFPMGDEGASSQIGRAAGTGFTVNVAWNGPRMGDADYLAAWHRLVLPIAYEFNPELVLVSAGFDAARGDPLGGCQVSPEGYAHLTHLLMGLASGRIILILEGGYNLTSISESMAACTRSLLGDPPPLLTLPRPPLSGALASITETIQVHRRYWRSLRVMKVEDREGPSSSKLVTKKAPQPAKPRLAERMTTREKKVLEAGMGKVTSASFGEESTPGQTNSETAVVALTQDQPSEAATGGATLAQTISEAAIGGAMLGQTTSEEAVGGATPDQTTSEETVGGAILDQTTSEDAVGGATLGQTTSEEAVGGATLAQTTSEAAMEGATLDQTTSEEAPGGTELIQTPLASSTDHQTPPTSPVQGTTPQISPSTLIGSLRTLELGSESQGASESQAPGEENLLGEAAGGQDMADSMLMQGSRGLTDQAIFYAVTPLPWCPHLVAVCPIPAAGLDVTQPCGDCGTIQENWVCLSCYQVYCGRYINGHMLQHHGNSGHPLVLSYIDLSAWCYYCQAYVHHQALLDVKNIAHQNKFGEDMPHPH
Kind of test: Inhibition of HDAC6.

The target of test [2] is T2, NAD-dependent protein deacetylase sirtuin-1 (Homo sapiens) (UniProt Q96EB6).
T2 sequence (whole entry): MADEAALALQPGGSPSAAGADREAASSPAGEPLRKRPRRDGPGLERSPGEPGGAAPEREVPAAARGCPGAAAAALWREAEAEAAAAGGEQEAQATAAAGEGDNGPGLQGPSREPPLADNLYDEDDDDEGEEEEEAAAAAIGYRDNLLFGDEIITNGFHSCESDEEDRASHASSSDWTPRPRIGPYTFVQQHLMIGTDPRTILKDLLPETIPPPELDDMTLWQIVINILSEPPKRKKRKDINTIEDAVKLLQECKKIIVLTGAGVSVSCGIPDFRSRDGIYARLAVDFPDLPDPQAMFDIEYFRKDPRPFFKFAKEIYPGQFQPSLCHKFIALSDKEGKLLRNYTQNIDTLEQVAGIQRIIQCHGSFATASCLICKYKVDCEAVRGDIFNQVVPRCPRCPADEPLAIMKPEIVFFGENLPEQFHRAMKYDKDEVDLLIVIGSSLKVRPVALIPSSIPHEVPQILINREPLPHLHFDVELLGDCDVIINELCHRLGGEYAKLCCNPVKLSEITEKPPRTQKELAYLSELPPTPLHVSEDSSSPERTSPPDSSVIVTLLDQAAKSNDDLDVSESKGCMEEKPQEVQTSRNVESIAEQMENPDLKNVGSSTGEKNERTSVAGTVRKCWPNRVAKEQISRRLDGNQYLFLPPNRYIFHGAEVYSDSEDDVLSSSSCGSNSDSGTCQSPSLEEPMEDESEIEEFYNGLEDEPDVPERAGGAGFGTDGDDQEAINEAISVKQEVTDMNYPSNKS
Kind of test: Inhibition of SIRT1 in human HCT116 cells assessed as increase in acetylated p53 at 1 to 10 uM after 8 hrs by Western blot analysis. Type of test: cell-based. The note with it: HCT-116. In a few lines: (§1)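 HCT116 cells grown in McCoy's 5A with 10% FBS. 5×10⁵ cells exposed 8 h to compound at 1 or 10 μM, alongside 20 μM etoposide. SDS lysates equalized by Bradford assay and run on 15% SDS-PAGE, then blotted onto nitrocellulose. Blots probed overnight at 4 °C for acetyl-p53, p53, acetyl-α-tubulin and α-tubulin, and detected by ECL. Signal given as acetylated/total protein ratio.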
For orientation: A western blot detects proteins with antibodies after separation by electrophoresis.

Test [3] concerns the target T3, NAD-dependent protein deacetylase sirtuin-3, mitochondrial (Homo sapiens, UniProt Q9NTG7).
T3 sequence (Q9NTG7 whole entry): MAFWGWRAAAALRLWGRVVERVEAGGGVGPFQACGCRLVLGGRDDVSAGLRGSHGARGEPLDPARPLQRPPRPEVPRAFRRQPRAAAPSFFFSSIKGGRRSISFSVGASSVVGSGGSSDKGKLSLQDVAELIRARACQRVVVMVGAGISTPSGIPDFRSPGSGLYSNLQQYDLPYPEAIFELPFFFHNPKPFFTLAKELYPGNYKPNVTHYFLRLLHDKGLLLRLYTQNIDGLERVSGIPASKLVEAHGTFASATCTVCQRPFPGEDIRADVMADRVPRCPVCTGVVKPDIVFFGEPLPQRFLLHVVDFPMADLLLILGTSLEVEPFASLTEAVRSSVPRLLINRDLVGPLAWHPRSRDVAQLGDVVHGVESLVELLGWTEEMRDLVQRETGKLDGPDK
As to the kind of experiment: Inhibition of human recombinant SIRT3 using Fluor de Lys-SIRT as substrate incubated for 60 mins prior to substrate addition measured after 60 mins by fluorimetric analysis.

Test [4] has as its target T4, NAD-dependent protein deacetylase sirtuin-2 (Homo sapiens) (UniProt Q8IXJ6).
T4 sequence (whole entry): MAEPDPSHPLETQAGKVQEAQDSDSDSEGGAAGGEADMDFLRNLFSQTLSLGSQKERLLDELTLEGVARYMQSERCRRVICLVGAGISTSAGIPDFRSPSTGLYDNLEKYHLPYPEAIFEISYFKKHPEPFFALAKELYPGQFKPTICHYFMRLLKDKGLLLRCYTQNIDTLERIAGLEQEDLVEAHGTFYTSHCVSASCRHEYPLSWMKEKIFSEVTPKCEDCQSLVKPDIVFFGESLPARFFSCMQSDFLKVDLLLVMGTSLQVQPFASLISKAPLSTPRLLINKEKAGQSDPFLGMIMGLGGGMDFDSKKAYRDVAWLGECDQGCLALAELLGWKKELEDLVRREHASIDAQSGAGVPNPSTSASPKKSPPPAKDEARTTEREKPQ
Kind of test: Inhibition of SIRT2 in human HCT116 cells assessed as increase in acetylated alpha-tubulin after 8 hrs by Western blot analysis. The class given is cell-based. The conditions noted are these: HCT-116. In a few lines: as §1

Each structure is given as a SMILES string. Calls of active or inactive are those of the source. No cut-off for these calls is given here.

Take `NC(=O)c1ccccc1Nc1cccc(OCCc2ccccc2)c1`: the IC50 was over 30 µM in test [1] and over 300 µM in test [3]. The inhibition result in test [2] was “inactive”. The inhibition entry in test [4] is “Dose-dependent effect”.

In general, IC50 refers to the concentration that inhibits the measured activity by half.

These data come from ChEMBL document CHEMBL2150931, “Design, synthesis, and biological activity of a novel series of human sirtuin-2-selective inhibitors” (J Med Chem, 2012).
